# Laboratory results published in article PMC4675651 (Drug Design, Development and Therapy, 2015).
# Entries after “also recorded” stand apart in the source; their conditions may differ. Read-outs that look alike come from different tables or passages of the source.
# Tests used:
# PTP1B = molecular target: T1, PTP1B (Homo sapiens, UniProt P18031); assay: PTP1B inhibition measurement; type: biochemical
# T1 sequence (P18031 3-277 limits assumed): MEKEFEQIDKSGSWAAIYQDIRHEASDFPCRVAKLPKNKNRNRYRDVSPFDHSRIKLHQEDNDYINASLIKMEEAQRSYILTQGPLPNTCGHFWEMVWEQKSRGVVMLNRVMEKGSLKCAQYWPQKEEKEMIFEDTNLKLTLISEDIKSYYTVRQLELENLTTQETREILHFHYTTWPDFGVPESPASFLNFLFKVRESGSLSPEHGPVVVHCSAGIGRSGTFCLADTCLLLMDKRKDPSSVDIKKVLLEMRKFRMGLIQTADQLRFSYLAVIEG
# Outline: (§1)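 Recombinant catalytic domains in pH 7.0 buffer (50 mmol/L MOPS, 100 mmol/L NaCl, 1 mmol/L EDTA, 1 mmol/L DTT, 1 mg/mL BSA). Enzyme preincubated with test compound 5 min at 37 °C. Then pNPP (100 mmol/L stock) added, 10 min at 37 °C. Stopped with NaHCO3; p-nitrophenol read at 405 nm. IC50 by fitting concentration–inhibition curves; triplicate points.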
# SHP1 = molecular target: T2, SHP1 (Homo sapiens, UniProt P29350); assay: PTP selectivity panel; type: biochemical
# T2 sequence (P29350 244-515 limits assumed): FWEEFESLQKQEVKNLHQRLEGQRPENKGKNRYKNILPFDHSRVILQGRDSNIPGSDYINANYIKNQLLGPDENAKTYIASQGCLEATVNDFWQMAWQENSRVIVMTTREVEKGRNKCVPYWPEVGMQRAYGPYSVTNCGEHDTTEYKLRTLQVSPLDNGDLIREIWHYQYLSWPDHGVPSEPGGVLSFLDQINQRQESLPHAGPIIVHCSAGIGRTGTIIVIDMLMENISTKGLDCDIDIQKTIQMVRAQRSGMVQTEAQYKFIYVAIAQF
# Outline: as §1
# SHP2 = molecular target: T3, SHP2 (Homo sapiens, UniProt Q06124); assay: PTP selectivity panel; type: biochemical
# T3 sequence (Q06124 247-517 limits assumed): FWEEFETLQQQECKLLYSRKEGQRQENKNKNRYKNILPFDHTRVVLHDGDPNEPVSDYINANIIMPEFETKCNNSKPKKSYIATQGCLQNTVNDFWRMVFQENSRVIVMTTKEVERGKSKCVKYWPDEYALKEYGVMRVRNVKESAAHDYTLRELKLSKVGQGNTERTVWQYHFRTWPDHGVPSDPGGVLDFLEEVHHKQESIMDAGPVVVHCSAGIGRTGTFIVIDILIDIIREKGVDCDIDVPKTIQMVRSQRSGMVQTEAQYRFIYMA
# Outline: as §1
# TCPTP = molecular target: T4, TCPTP (Homo sapiens, UniProt P17706); assay: PTP selectivity panel; type: biochemical
# T4 sequence (P17706 5-275 limits assumed): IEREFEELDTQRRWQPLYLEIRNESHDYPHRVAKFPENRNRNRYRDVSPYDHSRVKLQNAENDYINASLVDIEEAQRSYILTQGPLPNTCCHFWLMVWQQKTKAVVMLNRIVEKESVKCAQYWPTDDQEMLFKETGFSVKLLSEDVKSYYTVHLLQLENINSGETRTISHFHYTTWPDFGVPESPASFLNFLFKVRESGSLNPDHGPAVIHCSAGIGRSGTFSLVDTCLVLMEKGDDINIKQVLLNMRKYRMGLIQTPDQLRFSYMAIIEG
# Outline: as §1
# HePTP = molecular target: T5, HePTP (Homo sapiens, UniProt P35236); assay: PTP selectivity panel; type: biochemical
# T5 sequence (P35236 97-350 limits assumed): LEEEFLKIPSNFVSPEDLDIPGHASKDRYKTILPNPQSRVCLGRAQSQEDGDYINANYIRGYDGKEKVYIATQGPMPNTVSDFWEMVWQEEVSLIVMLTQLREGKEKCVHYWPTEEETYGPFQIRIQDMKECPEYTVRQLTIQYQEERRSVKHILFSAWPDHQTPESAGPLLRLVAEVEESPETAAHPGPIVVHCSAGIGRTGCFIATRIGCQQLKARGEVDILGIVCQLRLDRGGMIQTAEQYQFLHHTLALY
# Outline: as §1
# T2DM mice = type: in vivo; details: for Serum TC / Serum TG / Body weight / Effect on serum TC and TG: T2DM mice; for Serum TC / Serum TG: 200 mg/kg oral once per day, mean ± SD (n=8–10); for Body weight: 200 mg/kg oral once a day for 8 weeks; for Effect on serum TC and TG: 200 mg/kg oral, 8 weeks
# Outline: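 Male Kunming mice (8 weeks, 18–22 g) fed high-fat diet (20% sucrose, 10% lard, 2.5% cholesterol, 1% sodium cholate, 66.5% chow) for 4 weeks. After an 8 h fast, STZ 35 mg/kg i.p. in citrate-buffered saline pH 4.4, daily for 1 week. Test compound by oral gavage daily for 8 weeks, DMSO stock diluted in 0.9% saline; saline vehicle. Weekly 8-h-fasted tail-vein glucose (glucometer) and body weight; serum TG/TC by kits.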
# C2C12 cells = assay: MTT cytotoxicity assay; type: cell-based; details: 24 hours
# Outline: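 C2C12 cells were grown in DMEM with 10% FBS at 37 °C, 5% CO2, seeded in 96-well plates and exposed to test compound for 24 h. MTT (5 mg/mL stock) was added for 4 h at 37 °C. Formazan was dissolved in DMSO and read at 490 nm. Viability is relative to untreated control (100%). Six wells per treatment; three independent experiments.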
# [1] = tested on: insulin signaling (IRβ, AKT, ERK1/2, phosphotyrosine) in adipose tissue, skeletal muscle, and liver; assay: Western blot of insulin signaling in tissues of T2DM mice; type: in vivo; details: 200 mg/kg, 8 weeks
# Outline: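 After 8 weeks of dosing, subcutaneous adipose, skeletal muscle and liver were snap-frozen and homogenised in SDS sample buffer lacking bromophenol blue, then spun 12,000 × g, 20 min, 4 °C. 20 µg protein run on 8–10% SDS-PAGE. Membranes blocked 2 h in 3% BSA/TBST; primaries overnight at 4 °C, HRP secondaries 2 h. ECL and densitometry; phospho normalised to total, normal mice = 100%; n=3.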
# [2] = tested on: insulin signaling (IRβ, AKT, ERK1/2, GLUT4, phosphotyrosine) in C2C12 myotubes; assay: Western blot of insulin signaling in insulin-stimulated C2C12 myotubes; type: cell-based
# Outline: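 C2C12 myoblasts at 75% confluence were differentiated in DMEM with 2% horse serum for 4–6 days. Myotubes were pretreated 1 h with test compound (in DMSO), then given 10 nM insulin for 10 min. Whole-cell lysates and plasma-membrane fractions were blotted (10% SDS-PAGE) for phospho/total IRβ, AKT, ERK1/2, GLUT4, phosphotyrosine and actin; ECL detection. Phospho normalised to total, expressed as fold of insulin alone; n=3.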
# PTP1B−/− mice = assay: Honokiol treatment of PTP1B gene knockout mice; type: in vivo; details: pre-experiments, Figure S2
# PPAR-γ = details: in vitro; ref Atanasov et al [18]; cited from earlier work
# L6 myotubes = details: ref Choi et al [19]; cited from earlier work
# [3] = tested on: murine and human adipocytes; details: ref Alonso-Castroa et al [20]; cited from earlier work
# [4] = honokiol 0 to 30 µM 1 hour, then 10 nM insulin 10 minutes
structure (smiles),measurement,setting,value
C=CCc1ccc(O)c(-c2ccc(O)c(CC=C)c2)c1 [Honokiol],Ki,PTP1B,6.67 µM
same,Inhibition type on PTP1B,"PTP1B; Lineweaver–Burk plot, 1/v versus 1/[pNPP]",reversible competitive inhibitory activity; also recorded: competing with the substrate for the enzyme active site
same,IC50,SHP1,763.2 ± 5.49 µM
same,Selectivity on PTP1B over SHP1,SHP1; from IC50 values,~ 12 fold
same,IC50,SHP2,785.5 ± 6.83 µM
same,Selectivity on PTP1B over SHP2,SHP2; from IC50 values,~ 12 fold
same,IC50,TCPTP,604.4 ± 4.89 µM
same,Selectivity on PTP1B over TCPTP,TCPTP; from IC50 values,approximately ninefold
same,IC50,HePTP,890 ± 9.46 µM
same,Selectivity on PTP1B over HePTP,HePTP; from IC50 values,~ 14 fold
same,Serum TC,T2DM mice; 0 week,3.62 ± 0.15 mmol/L
same,Serum TG,T2DM mice; 0 week,0.51 ± 0.03 mmol/L
same,Serum TC,T2DM mice; 8 week,3.67 ± 0.16 mmol/L
same,Serum TG,T2DM mice; 8 week,0.48 ± 0.03 mmol/L
same,Body weight,T2DM mice,decreased at early treatment and then gradually increased
same,Effect on serum TC and TG,T2DM mice,does not affect TC and TG
same,Macroscopic organ toxicity,"T2DM mice; brain, heart, kidneys, liver, spleen, stomach, large and small intestine, and lungs",no macroscopic toxicity
same,Dose with the most significant hypoglycemic effects (pre-experiments),"T2DM mice; series 10, 50, 100, 150, 200, 250, and 300 mg/kg, data not shown",200 mg/kg
same,Maximum concentration without cytotoxicity,C2C12 cells,40 µM
same,"Serine phosphorylation of AKT in adipose tissue, skeletal muscle, and liver",[1],enhanced
same,"Tyrosine phosphorylation of ERK in adipose tissue, skeletal muscle, and liver",[1],enhanced
same,Tyrosine phosphorylations of cellular proteins,[2],enhanced
same,Insulin-induced GLUT4 level in the plasma membrane fraction,[2]; GLUT4 in whole cell lysates not altered,dose-dependently increased
same,Insulin-stimulated tyrosine phosphorylation of ERK,[2]; [4],enhances
same,Insulin-stimulated tyrosine phosphorylation of IRβ,[2]; [4],largely enhanced
same,Serine phosphorylation of AKT,[2]; [4],enhances
same,Blood glucose in PTP1B−/− mice,PTP1B−/− mice,cannot affect; also recorded: No hypoglycemic potency
same,Body weight in PTP1B−/− mice,PTP1B−/− mice,No potency of honokiol on the amelioration of body weight
same,PPAR-γ activation,PPAR-γ,novel nonadipogenic partial PPAR-γ activator
same,Glucose uptake,L6 myotubes,stimulates glucose uptake
same,Glucose uptake,[3],stimulates glucose uptake
"CN(C)C(=N)N=C(N)N [Metformin, reference compound]",Serum TC,T2DM mice; 0 week,3.70 ± 0.31 mmol/L
same,Serum TG,T2DM mice; 0 week,0.54 ± 0.02 mmol/L
same,Serum TC,T2DM mice; 8 week,3.57 ± 0.11 mmol/L
same,Serum TG,T2DM mice; 8 week,0.49 ± 0.04 mmol/L
same,Body weight,T2DM mice,stable body weight
same,Effect on serum TC and TG,T2DM mice,no significant difference
